Source: PubChem
Ecoli WT expand: E. coli BW25113 growth inhibition, expanded screen; growth inhibition, % at 100 µM; AID 710; OD600 absorbance; 98,000 compounds, 0.15% hits;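 active = growth inhibition above about 50% at one test dose, limit read from the data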;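 note: growth measured after 20 h incubation at 37 °C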
PostGolgi ctrl: growth of the yeast control strain, post-Golgi counter-screen; efflux-deficient yeast background strain, growth absorbance A615, 16 h; 98,000 compounds, 5% hits; inhibition, % at 10 µM; AID 738
PostGolgi yeast: growth inhibition of a yeast mutant, post-Golgi transport screen. post-Golgi transport phenotypic cell assay. inhibition, % at 10 µM. 98,000 compounds, 0.9% hits;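 note: yeast cells grown in 1536-well plates; yeast grown about 18 h at 30C before absorbance read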
Ecoli tolC: blocks growth of E. coli BW25113 tolC mutant | OD615 | growth inhibition, % at 10 µM (by protocol) | AID 573 | 65,000 compounds, 2.2% hits;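 active = growth inhibition at or above a cutoff equal to the mean over every tested compound plus 3 SD, cut at about 60% in these data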;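 note: growth measured after 20 h incubation at 37 °C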
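Material: E. coli BW25113 ΔtolC::kan, tolC deletion mutant strain. Measure: percent growth inhibition. Schedule: 37 °C, 20 h exposure. Doses: single-point testing at 10 µM. Signal: A615 absorbance measurement. Buffer or medium: kanamycin-containing LB broth (50 µg/mL).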
Active calls of the source: *. This is a sample that favours compounds with a hit; in the whole collection about 6.3% have one here. Cut-off read from the data, not from the text of the source, unless noted: active = inhibition above about 30%; inactive = the rest.

How did CCCCNC(=O)Cn1c2c(c(-c3ccccc3Cl)cc1=O)CCC2 do in these assays?
Ecoli WT expand: 2; PostGolgi ctrl: 0; PostGolgi yeast: 7

Results for O=C(CCc1ccccc1)Nc1cc(C(F)(F)F)ccc1Cl ?
Ecoli WT expand: 2; PostGolgi ctrl: 11; PostGolgi yeast: 6

How did Cc1nc2c(C)cccn2c1/C(O)=C1\C(=O)C(=O)N(CCN2CCOCC2)C1c1cccs1 (stereo unspecified) do in these assays?
Ecoli WT expand: 3; PostGolgi ctrl: 4; PostGolgi yeast: -3

How did Cc1nc2ccccc2n2c(-c3ccccc3)c3c(=O)n(C)c(=O)n(C)c3c12 do in these assays?
Ecoli WT expand: -7; PostGolgi ctrl: 47*; PostGolgi yeast: 17

How did C[N+]1(CC(=O)Nc2ccc(F)cc2)CCN(C(=O)c2ccco2)CC1 do in these assays?
Ecoli WT expand: 4; PostGolgi ctrl: 13; PostGolgi yeast: 2

Results for CC1CCCN(C(c2cccs2)c2nnnn2Cc2ccccc2)C1 (stereo unspecified) ?
Ecoli WT expand: 0; PostGolgi ctrl: 19; PostGolgi yeast: -2

How did O=C(c1cc2nc(-c3ccco3)cc(C(F)(F)F)n2n1)N1CCN(c2ccc(F)cc2)CC1 do in these assays?
Ecoli WT expand: -10; PostGolgi ctrl: 17; PostGolgi yeast: 3; Ecoli tolC: 65*

What do the screens show for `O=C1c2ccccc2C(Nc2ccc(Cl)cn2)N1Cc1ccccc1` (stereo unspecified)?
Ecoli WT expand: 9; PostGolgi ctrl: 58*; PostGolgi yeast: 3

How did COC(=O)CCCC(=O)Nc1c(F)c(F)c(F)c(F)c1F do in these assays?
Ecoli WT expand: 3; PostGolgi ctrl: 1; PostGolgi yeast: -1; Ecoli tolC: -7

How did COc1ccccc1NC(=O)C(C)NS(=O)(=O)c1ccc(Cl)cc1 (stereo unspecified) do in these assays?
Ecoli WT expand: 5; PostGolgi ctrl: 4; PostGolgi yeast: 7; Ecoli tolC: -1

Results for Cc1cccc(Nc2ncccc2C(=O)NCc2cccs2)c1C ?
Ecoli WT expand: -15; PostGolgi ctrl: 34*; PostGolgi yeast: -8

What do the screens show for `Clc1ccc(-c2noc(CN3CCCC3)n2)cc1`?
Ecoli WT expand: 13; PostGolgi ctrl: 37*; PostGolgi yeast: -1; Ecoli tolC: 0

What do the screens show for `Cc1ccc(C(C)C)c(OCCNC(=S)Nc2cccc3ccccc23)c1`?
Ecoli WT expand: -4; PostGolgi ctrl: 1; PostGolgi yeast: -6

How did Cc1ccccc1Cn1c(-c2cncs2)nc2ccccc21 do in these assays?
Ecoli WT expand: -5; PostGolgi ctrl: 35*; PostGolgi yeast: 24; Ecoli tolC: 30

What do the screens show for `CCOC(=O)CSc1nc2ccccc2c(=O)n1CC1CCC(C(=O)NCc2ccco2)CC1` (stereo unspecified)?
Ecoli WT expand: -8; PostGolgi ctrl: 36*; PostGolgi yeast: 2; Ecoli tolC: 8

Results for Cc1onc(-c2ccccc2)c1C(=O)Nc1ccon1 ?
Ecoli WT expand: 3; PostGolgi ctrl: 1; PostGolgi yeast: 3

Results for CC1(C(=O)OCC(=O)c2c[nH]c3ccccc23)CC1(Cl)Cl (stereo unspecified) ?
Ecoli WT expand: 15; PostGolgi ctrl: 22; PostGolgi yeast: 9

Results for COC(=O)c1ccc(CSc2nc3ccccc3c(=O)n2Cc2ccco2)o1 ?
Ecoli WT expand: -12; PostGolgi ctrl: 34*; PostGolgi yeast: -7; Ecoli tolC: 42

What do the screens show for `CC(C)Cn1c(N)c(C(=O)COC(=O)c2ccc3ccccc3n2)c(=O)n(C)c1=O`?
Ecoli WT expand: -7; PostGolgi ctrl: 5; PostGolgi yeast: -2; Ecoli tolC: 7

How did O=C(CSc1nnnn1-c1cccc2c1CCCC2)NC1CCCC1 do in these assays?
Ecoli WT expand: -5; PostGolgi ctrl: 7; PostGolgi yeast: 3

What do the screens show for `CCN(CC)C(=O)CN(C)S(=O)(=O)c1cccc2nsnc12`?
Ecoli WT expand: -8; PostGolgi ctrl: 3; PostGolgi yeast: -8; Ecoli tolC: -16

Results for COc1ccc(N2CCN(C(=O)CCNS(=O)(=O)c3ccc(Br)s3)CC2)cc1 ?
Ecoli WT expand: 1; PostGolgi ctrl: 3; PostGolgi yeast: 84*; Ecoli tolC: 36

How did COCCn1c(Cc2ccccc2)nnc1SCC(=O)Nc1cc(C)on1 do in these assays?
Ecoli WT expand: 3; PostGolgi ctrl: 43*; PostGolgi yeast: 4; Ecoli tolC: 8

Results for COCCNC(=O)Cn1cc2c(n1)CCC(C)C2 (stereo unspecified) ?
Ecoli WT expand: 6; PostGolgi ctrl: -3; PostGolgi yeast: -6; Ecoli tolC: -6

Results for Cc1cccc(N2CCN(C(=O)c3cc4c(=O)n(C)c5ccccc5c4n3C)CC2)c1C ?
Ecoli WT expand: -13; PostGolgi ctrl: 40*; PostGolgi yeast: 3; Ecoli tolC: -2

What do the screens show for `CCOc1ccccc1NC(=O)N1CCCC1C(=O)Nc1ccc(NC(C)=O)cc1` (stereo unspecified)?
Ecoli WT expand: 4; PostGolgi ctrl: 6; PostGolgi yeast: 19; Ecoli tolC: -9

Results for NC1=NC(c2cn(-c3ccccc3)nc2-c2cccs2)n2c(nc3ccccc32)N1 (stereo unspecified) ?
Ecoli WT expand: 6; PostGolgi ctrl: 9; PostGolgi yeast: 22; Ecoli tolC: 100*

Results for CCOc1ccc2nc(NC(=O)C3CCCN(S(=O)(=O)c4c(C)noc4C)C3)sc2c1 (stereo unspecified) ?
Ecoli tolC: 18

What do the screens show for `Cc1onc(-c2ccccc2Cl)c1C(=O)Nc1nnc(-c2ccc(Br)cc2)s1`?
Ecoli WT expand: -11; PostGolgi ctrl: 16; PostGolgi yeast: -20

Results for N#CC(C(=O)C12CC3CC(CC(C3)C1)C2)c1nc2ccccc2[nH]1 (stereo unspecified) ?
Ecoli WT expand: -16; PostGolgi ctrl: 74*; PostGolgi yeast: -6; Ecoli tolC: 48

What do the screens show for `Cc1nc2ccc(S(=O)(=O)NCC(=O)N3CCCC(C)C3)cc2s1` (stereo unspecified)?
Ecoli WT expand: 3; PostGolgi ctrl: 4; PostGolgi yeast: 5; Ecoli tolC: -2

Results for COc1cccc(-c2nnc(NC(=O)c3ccccc3Br)o2)c1 ?
Ecoli tolC: 72*

Results for COCCNC(=O)CN1CCC(NC(=O)C(C)(C)C)CC1 ?
Ecoli WT expand: -5; PostGolgi ctrl: 13; PostGolgi yeast: 37*

Results for O=C(Nn1cnnc1)c1cc2c(s1)CCCCC2 ?
Ecoli WT expand: -2; PostGolgi ctrl: 3; PostGolgi yeast: -2; Ecoli tolC: 0

Results for COc1cc2c(cc1NS(=O)(=O)N1CCCCC1)oc1ccccc12 ?
Ecoli WT expand: -9; PostGolgi ctrl: 68*; PostGolgi yeast: 21

What do the screens show for `CCOC(=O)N1CCC2(CC1)C(C#N)=C(N)Oc1c2sc2nc(C)cc(C)c12`?
Ecoli WT expand: -3; PostGolgi ctrl: 55*; PostGolgi yeast: 10; Ecoli tolC: 40

How did CCCCOn1c(C)c(C(=O)OCC)c2c3no[n+]([O-])c3ccc21 do in these assays?
Ecoli WT expand: -8; PostGolgi ctrl: 5; PostGolgi yeast: 1; Ecoli tolC: 26
